Data on five compounds can be found in ChEMBL document CHEMBL1140114, “Antitumor compounds based on a natural product consensus pharmacophore” (J Med Chem, 2008).

Usually IC50 stands for the point on the concentration scale where inhibition reaches its midpoint.

For series [1], the system named is A549. The series can be described thus: Cytotoxicity against human A549 cells upto 5 uM after 72 hrs by XTT colorimetric assay. Format: functional, cell-based. In short, it runs like this: (§1)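 Initial screen on a five-line panel (A549, COS-7, MCF-7, WiDr, NIH3T3). Compounds were tested at concentrations up to 5 µM. Read-out was percent inhibition of cell growth at the highest concentration, 5 µM.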

Series [2] can be described thus: Cytotoxicity against african green monkey COS7 cells upto 5 uM after 72 hrs by XTT colorimetric assay. The format is cell-based. Conditions: chlorocebus aethiops, cos-7, 72 h. In short, it runs like this:
as §1
In general terms: Tetrazolium dyes change colour on reduction, which living cells bring about.

The test system of series [3] is MCF7. The series can be described thus: Cytotoxicity against human MCF7 cells upto 5 uM after 72 hrs by XTT colorimetric assay. Format: functional, cell-based. In short, it runs like this:
as §1

For series [4], the system named is WiDr. The series can be described thus: Cytotoxicity against human WiDr cells upto 5 uM after 72 hrs by XTT colorimetric assay. Format: functional, cell-based. In short, it runs like this: as §1
The next series relates to NIH3T3. The series can be described thus: Cytotoxicity against mouse NIH3T3 cells upto 5 uM after 72 hrs by XTT colorimetric assay. The format is cell-based. The conditions noted are these: nih3t3, 72 h. A digest of the protocol: as §1
The subject of series [5] is A549. The series can be described thus: Cytotoxicity against human A549 cells after 72 hrs by XTT colorimetric assay. The format is functional, cell-based. The conditions noted are these: A549, 72 h. A digest of the protocol:
(§2)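 Seven-line tumour panel run with an XTT colorimetric cytotoxicity read-out; IC50 values estimated from the XTT data. Tissue origins: A549 lung carcinoma, MCF-7 breast cancer, OVCAR-3 ovarian cancer, PC-3 prostate cancer, WiDr colorectal cancer.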

Series [6] in a line: Cytotoxicity against human JeKo1 cells after 72 hrs by XTT colorimetric assay. The format is functional, cell-based. The conditions noted are these: JeKo-1, 72 h. In short, it runs like this: (§3)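 Mantle cell lymphoma lines (JeKo-1, JVM-2), screened within a seven-line human tumour panel. Viability read out by XTT colorimetric cytotoxicity assay, with IC50 estimated from the resulting growth inhibition data.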

A further series deals with JVM-2. The series can be described thus: Cytotoxicity against human JVM2 cells after 72 hrs by XTT colorimetric assay. The format is functional, cell-based. Conditions: JVM-2, 72 h. A digest of the protocol:
as §3

Series [7] concerns MCF7. The series can be described thus: Cytotoxicity against human MCF7 cells after 72 hrs by XTT colorimetric assay. Format: functional, cell-based. The conditions noted are these: MCF7, 72 h. In short, it runs like this:
as §2

In the next series the test system is OVCAR-3. The series can be described thus: Cytotoxicity against human OVCAR-3 cells after 72 hrs by XTT colorimetric assay. The format is functional, cell-based. The conditions noted are these: OVCAR-3, 72 h. A digest of the protocol: as §2
For another series, the system named is PC-3. The series can be described thus: Cytotoxicity against human PC3 cells after 72 hrs by XTT colorimetric assay. The format is functional, cell-based. Conditions: PC-3, 72 h. In short, it runs like this: as §2
The test system of series [8] is WiDr. The series can be described thus: Cytotoxicity against human WiDr cells after 72 hrs by XTT colorimetric assay.
In series [9] the test system is A549. The series can be described thus: Cytotoxicity against human A549 cells at 5 uM after 72 hrs by XTT colorimetric assay. Format: functional. In short, it runs like this:
as §1

Series [10] concerns MCF7. The series can be described thus: Cytotoxicity against human MCF7 cells at 5 uM after 72 hrs by XTT colorimetric assay. Format: functional. In short, it runs like this: as §1

The source made the active and inactive calls. The rule behind the calls is not given here.

For `CC(=O)O[C@@H](C)/C=C\C(=O)N[C@H]1CC[C@@H](CNC(=O)OC[C@@H]2C[C@]3(CO3)CC(C)(C)O2)CC1`, the outcome with A549 [1], with MCF7 [3] and in the series on WiDr [4] was inactive. For the same compound, the Activity result (in [2]; with NIH3T3) was “Not Active” each time.

As for `CC(=O)O[C@@H](C)/C=C\C(=O)N[C@H]1CC[C@@H](C/C=C(C)/C=C/[C@@H]2C[C@]3(CO3)CC(C)(C)O2)CC1`, the IC50 worked out at 4650 nM with A549 [5]; 100 nM in series [6]; 130 nM in the series with JVM-2; 2290 nM in the series on MCF7 [7]; 1980 nM in the series with OVCAR-3; 2120 nM with PC-3. This compound registered an IC50 in the series with WiDr [8] of 2030 nM.

Consider `CC[C@H](O)[C@@H](C)[C@H]1O[C@@H]1C[C@H](C)/C=C/C=C(\C)[C@H]1OC(=O)C[C@H](O)CC[C@@](C)(O)[C@@H](OC(C)=O)CC[C@@H]1C` [PLADIENOLIDE B], for which the IC50 in the series with A549 [5] worked out at 1.4 nM; in the series on MCF7 [7], 0.4 nM; in the series with OVCAR-3 it was 0.4 nM; in the series with PC-3, 2.3 nM; in the series with WiDr [8], 0.86 nM.

As for `CC(=O)O[C@@H](C)/C=C\C(=O)N[C@@H]1C[C@H](C)[C@H](C/C=C(C)/C=C/[C@H]2O[C@](C)(O)C[C@@]3(CO3)[C@@H]2O)O[C@@H]1C`, the values for the IC50 in the series on A549 [5] and in the series with MCF7 [7] were 1.3 nM and 1.8 nM, respectively.

For the compound `CC(=O)O[C@@H](C)/C=C\C(=O)N[C@H]1CC[C@@H](COC(=O)OC[C@@H]2C[C@]3(CO3)CC(C)(C)O2)CC1`, the Activity in the series on A549 [9] and in the series on MCF7 [10] was 10% in each case.
